This is an account of results in ChEMBL document CHEMBL1126604, “Synthesis and antiviral activity of 5-thien-2-yl-2'-deoxyuridine analogues” (1993).

Type in all cases: functional
The test system of experiment [1] is Cytomegalovirus. Put plainly: Minimum inhibitory concentration required to reduce cytomegalo virus (CMV (AD-169)) virus-induced cytopathicity by 50%. As to conditions: Human betaherpesvirus 5. On the technique in general: Protection from cytopathic effect is a common read-out in antiviral testing.
Experiment [2] deals with Cytomegalovirus. Briefly: Minimum inhibitory concentration required to reduce cytomegalo virus (CMV (Davis)) virus-induced cytopathicity by 50%. As to conditions: Human betaherpesvirus 5.
The subject of experiment [3] is Human alphaherpesvirus 1. Put plainly: Minimum inhibitory concentration required to reduce herpes simplex virus-1 (HSV-1 (KOS)) virus-induced cytopathicity by 50%.
Experiment [4] relates to Human alphaherpesvirus 1. Briefly: Minimum inhibitory concentration required to reduce herpes simplex virus-1 (HSV-1 (McIntyre)) virus-induced cytopathicity by 50%.
Experiment [5] relates to Human alphaherpesvirus 2. Briefly: Minimum inhibitory concentration required to reduce herpes simplex virus-2 (HSV-2 (G)) virus-induced cytopathicity by 50%.
Experiment [6] relates to Human alphaherpesvirus 2. Put plainly: Minimum inhibitory concentration required to reduce herpes simplex virus-2 (HSV-2 (Lyons)) virus-induced cytopathicity by 50%.
Experiment [7] concerns Human alphaherpesvirus 1. Put plainly: Minimum inhibitory concentration required to reduce thymidine kinase deficient-HSV-1 (B2006) virus-induced cytopathicity by 50%.
In experiment [8] the test system is Human alphaherpesvirus 1. Briefly: Minimum inhibitory concentration required to reduce thymidine kinase deficient-HSV-1 (VMW 1837) virus-induced cytopathicity by 50%.
In experiment [9] the test system is Human alphaherpesvirus 3. Put plainly: Minimum inhibitory concentration required to reduce TK-VZV (07-1) virus-induced cytopathicity by 50%.
Experiment [10] has as its system Human alphaherpesvirus 3. Briefly: Minimum inhibitory concentration required to reduce TK-VZV (YS/R) virus-induced cytopathicity by 50%.
For experiment [11], the system named is Vesicular stomatitis virus. Put plainly: Minimum inhibitory concentration required to reduce VSV virus-induced cytopathicity by 50%.
Experiment [12] concerns Vaccinia virus. Briefly: Minimum inhibitory concentration required to reduce vaccinia virus (VV) virus-induced cytopathicity by 50%. As to conditions: Orthopoxvirus vaccinia.
The subject of experiment [13] is Human alphaherpesvirus 3. Put plainly: Minimum inhibitory concentration required to reduce Varicella-Zoster virus (VZV (Oka)) virus-induced cytopathicity by 50%.
The test system of experiment [14] is Human alphaherpesvirus 1. Put plainly: Minimum inhibitory concentration required to reduce herpes simplex virus-1 (HSV-1 (F)) virus-induced cytopathicity by 50%.
Experiment [15] relates to Cell line. Put plainly: Minimum concentration required to cause a microscopically detectable alteration of cell morphology. As to conditions: Homo sapiens. The method, boiled down:
(§1)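 Cytotoxicity read as the minimum concentration causing a microscopically detectable alteration of normal cell morphology. Cells were human embryonic skin-muscle (E6SM) or human embryonic lung (HEL), seeded in 96-well plates.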

Experiment [16] is described as follows: Minimum inhibitory concentration required to reduce virus-induced cell growth by 50%. As to conditions: Homo sapiens.
The test system of experiment [17] is Human alphaherpesvirus 2. Briefly: Minimum inhibitory concentration required to reduce herpes simplex virus-2 (HSV-2 (196)) virus-induced cytopathicity by 50%.
Experiment [18] has as its system Mus musculus. Put plainly: Survival of mice after intraperitoneal infection with HSV-1 (KOS) and oral administration of 25 mg/kg at day 20. The method, boiled down:
(§2)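 Mice were infected intraperitoneally with HSV-1 (KOS), 10 mice per group. Drug was given by oral gavage once daily for 5 days, starting on the day of infection, at 25, 100 or 250 mg/kg per day. Vehicle was a 90:10 suspension of Sirupus Simplex and propylene glycol; the placebo group got the same syrup. Surviving mice were counted over 20 days.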

For experiment [19], the system named is Mus musculus. Briefly: Survival of mice after intraperitoneal infection with HSV-1 (KOS) and oral administration of 100 mg/kg at day 0. The method, boiled down:
as §2

The test system of experiment [20] is Mus musculus. Put plainly: Survival of mice after intraperitoneal infection with HSV-1 (KOS) and oral administration of 100 mg/kg at day 12. The method, boiled down: as §2
Experiment [21] relates to Mus musculus. Briefly: Survival of mice after intraperitoneal infection with HSV-1 (KOS) and oral administration of 100 mg/kg at day 20. The method, boiled down:
as §2

Experiment [22] relates to Mus musculus. Briefly: Survival of mice after intraperitoneal infection with HSV-1 (KOS) and oral administration of 100 mg/kg at day 3. The gist of the method:
as §2

The test system of experiment [23] is Mus musculus. Put plainly: Survival of mice after intraperitoneal infection with HSV-1 (KOS) and oral administration of 100 mg/kg at day 6. The gist of the method:
as §2

For experiment [24], the system named is Mus musculus. Put plainly: Survival of mice after intraperitoneal infection with HSV-1 (KOS) and oral administration of 100 mg/kg at day 9. The method, boiled down: as §2
Experiment [25] concerns Mus musculus. Briefly: Survival of mice after intraperitoneal infection with HSV-1 (KOS) and oral administration of 25 mg/kg at day 0. The gist of the method:
as §2

Experiment [26] has as its system Mus musculus. Briefly: Survival of mice after intraperitoneal infection with HSV-1 (KOS) and oral administration of 25 mg/kg at day 12. The method, boiled down: as §2
Experiment [27] relates to Mus musculus. Put plainly: Survival of mice after intraperitoneal infection with HSV-1 (KOS) and oral administration of 25 mg/kg at day 3. The method, boiled down: as §2
The subject of experiment [28] is Mus musculus. Put plainly: Survival of mice after intraperitoneal infection with HSV-1 (KOS) and oral administration of 25 mg/kg at day 6. The method, boiled down:
as §2

Experiment [29] deals with Mus musculus. Briefly: Survival of mice after intraperitoneal infection with HSV-1 (KOS) and oral administration of 25 mg/kg at day 9. The gist of the method:
as §2

In experiment [30] the test system is Mus musculus. Briefly: Survival of mice after intraperitoneal infection with HSV-1 (KOS) and oral administration of 250 mg/kg at day 0. The method, boiled down:
as §2

Experiment [31] relates to Mus musculus. Briefly: Survival of mice after intraperitoneal infection with HSV-1 (KOS) and oral administration of 250 mg/kg at day 12. The gist of the method: as §2
The test system of experiment [32] is Mus musculus. Briefly: Survival of mice after intraperitoneal infection with HSV-1 (KOS) and oral administration of 250 mg/kg at day 20. The method, boiled down: as §2
In experiment [33] the test system is Mus musculus. Put plainly: Survival of mice after intraperitoneal infection with HSV-1 (KOS) and oral administration of 250 mg/kg at day 3. The gist of the method:
as §2

For experiment [34], the system named is Mus musculus. Put plainly: Survival of mice after intraperitoneal infection with HSV-1 (KOS) and oral administration of 250 mg/kg at day 9. The method, boiled down:
as §2

The subject of experiment [35] is Mus musculus. Put plainly: Survival of mice after intraperitoneal infection with HSV-1 (KOS) and oral administration of 250 mg/kg at day 6. The gist of the method:
as §2

Experiment [36] concerns Cell line. Put plainly: Minimum concentration required to cause a microscopically detectable alteration of human cells morphology. The method, boiled down: as §1

The structures appear in SMILES notation. In brackets after ≈: the same amount, converted by molar mass.

As to `O=c1[nH]c(=O)n([C@H]2C[C@H](O)[C@@H](CO)O2)cc1-c1ccsc1`, the MIC in [1] is > 40 µg/mL; in experiment [2] it was > 40 µg/mL; in [3], 0.3 µg/mL (≈ 0.967 µM); in experiment [4] it was 0.04 µg/mL (≈ 0.129 µM); in [5], 70 µg/mL (≈ 226 µM); in experiment [6], 70 µg/mL (≈ 226 µM). For the same compound, the MIC in experiment [7] was 150 µg/mL (≈ 483 µM); in experiment [8], > 100 µg/mL; in experiment [9] it was 35 µg/mL (≈ 113 µM); in experiment [10], 20 µg/mL (≈ 64.4 µM); in experiment [11], > 100 µg/mL; in experiment [12], > 40 µg/mL. In addition, the MIC in experiment [13] is 1.5 µg/mL (≈ 4.83 µM); in experiment [14] it was 0.6 µg/mL (≈ 1.93 µM); in experiment [15], > 100 µg/mL; in experiment [16] it was > 50 µg/mL; in [17], 100 µg/mL (≈ 322 µM).
Regarding `O=c1[nH]c(=O)n([C@H]2C[C@H](O)[C@@H](CO)O2)cc1-c1cccs1`, the MIC in [1] turned out to be 60 µg/mL (≈ 193 µM); in [2] it was 40 µg/mL (≈ 129 µM); in experiment [3], 1.5 µg/mL (≈ 4.83 µM); in experiment [4], 0.3 µg/mL (≈ 0.967 µM); in [5], 50 µg/mL (≈ 161 µM); in experiment [6], 20 µg/mL (≈ 64.4 µM). The MIC in [7] is > 100 µg/mL; in experiment [8], > 100 µg/mL; in [9], 8 µg/mL (≈ 25.8 µM); in experiment [10] it was 30 µg/mL (≈ 96.7 µM); in experiment [11], > 100 µg/mL; in [12], 20 µg/mL (≈ 64.4 µM). Also, the MIC in experiment [13] came out at 3 µg/mL (≈ 9.67 µM); in experiment [14] it was 0.35 µg/mL (≈ 1.13 µM); in experiment [15], 100 µg/mL (≈ 322 µM); in experiment [16], 45 µg/mL (≈ 145 µM); in experiment [17], 50 µg/mL (≈ 161 µM).
For the compound `O=c1[nH]c(=O)n(C2O[C@H](CO)[C@@H](O)[C@@H]2O)cc1-c1ccc(Cl)s1` (stereo partly specified), the MIC came to 30 µg/mL (≈ 83.2 µM) in [1]; 70 µg/mL (≈ 194 µM) in experiment [2]; 0.15 µg/mL (≈ 0.416 µM) in experiment [3]; 0.015 µg/mL (≈ 0.0416 µM) in experiment [4]; 300 µg/mL (≈ 832 µM) in experiment [5]; 150 µg/mL (≈ 416 µM) in experiment [6]. Further, the MIC is > 400 µg/mL in [7]; > 400 µg/mL in experiment [8]; 60 µg/mL (≈ 166 µM) in experiment [9]; 37 µg/mL (≈ 103 µM) in experiment [10]; > 400 µg/mL in experiment [11]; > 150 µg/mL in experiment [12]. In addition, the MIC was 0.08 µg/mL (≈ 0.222 µM) in [13]; 0.05 µg/mL (≈ 0.139 µM) in experiment [14]; > 400 µg/mL in experiment [15]; > 50 µg/mL in experiment [16]; 150 µg/mL (≈ 416 µM) in experiment [17].
In the case of `O=c1[nH]c(=O)n([C@H]2C[C@H](O)[C@@H](CO)O2)cc1/C=C/Br` [BRIVUDINE], the MIC was 0.01 µg/mL (≈ 0.03 µM) in experiment [3]; 0.01 µg/mL (≈ 0.03 µM) in [4]; 70 µg/mL (≈ 210 µM) in [5]; 70 µg/mL (≈ 210 µM) in experiment [6]; > 200 µg/mL in experiment [7]; 10 µg/mL (≈ 30 µM) in experiment [8]. In addition, the MIC in experiment [9] is > 40 µg/mL; in experiment [10], > 40 µg/mL; in experiment [11] it was > 200 µg/mL; in [12] it was 0.2 µg/mL (≈ 0.6 µM); in experiment [13], 0.004 µg/mL (≈ 0.012 µM); in [14], 0.02 µg/mL (≈ 0.06 µM). Also, the MIC was > 400 µg/mL in experiment [15], > 50 µg/mL in experiment [16] and > 400 µg/mL in experiment [17]. Moreover, the No. of mice is 3 in experiment [18]; 10 in experiment [19]; 8 in [20]; 7 in experiment [21]; 9 in experiment [22]; 9 in [23]. Further, the No. of mice is given as 8 in experiment [24]; 10 in experiment [25]; 3 in experiment [26]; 10 in experiment [27]; 10 in experiment [28]; 4 in experiment [29]. The No. of mice in experiment [30] worked out at 10; in [31] it was 10; in experiment [32] it was 9; in experiment [33] it was 10; in [34], 10; in experiment [35], 10.
Regarding `O=c1[nH]c(=O)n([C@H]2C[C@H](O)[C@@H](CO)O2)cc1-c1ccoc1`, the MIC in experiment [1] worked out at 80 µg/mL (≈ 272 µM); in experiment [2], 80 µg/mL (≈ 272 µM); in [3], 0.5 µg/mL (≈ 1.7 µM); in experiment [4], 0.07 µg/mL (≈ 0.238 µM); in experiment [5], 150 µg/mL (≈ 510 µM); in experiment [6], 30 µg/mL (≈ 102 µM). Also, the MIC in [7] was 100 µg/mL (≈ 340 µM); in [8], > 200 µg/mL; in [9], > 40 µg/mL; in [10] it was > 40 µg/mL; in [11] it was > 200 µg/mL; in [12], > 40 µg/mL. In addition, the MIC was > 40 µg/mL in experiment [36]; 50 µg/mL (≈ 170 µM) in [13]; 0.5 µg/mL (≈ 1.7 µM) in [14]; > 50 µg/mL in [16]; 150 µg/mL (≈ 510 µM) in experiment [17].
